# Data from PMC5931369 (Nature chemical biology, 2018).
# Values joined by “and” are separate entries in the source; they are usually repeats but may differ in a detail not shown here. Identical values can stand only once. “Also recorded” adds a separate entry of the source.
# Columns and labels:
# [1] = system: ptc>dRet^M955T flies; assay: rescue-from-lethality assay in ptc>dRet^M955T flies; format: in vivo, Drosophila; conditions: drug food, 25°C; for rescue of ptc>dRet^M955T flies to adulthood (% viability): optimal dose
# Outline: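 ptc-gal4,UAS-GFP;UAS-dRetM955T/SM5tub-gal80-TM6B flies were crossed with w−. Embryos were raised for 13 days at 25°C on semi-defined medium carrying compound added from DMSO, 0.1% final. Flies were randomised. % viability = empty pupal cases ÷ total pupal cases. The assay was repeated twice.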
# [2] = system: 765>dRet^M955T flies; assay: wing venation assay; format: in vivo, Drosophila
# Outline: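 UAS-dRetM955T;765-gal4/SM5tub-gal80-TM6B flies were crossed with w– or Lk6−/+ to give 765>dRetM955T or 765>dRetM955T,Lk6−/+ progeny. Progeny were reared for 13 days at 25°C on medium with or without compound (0.1% final DMSO). Adult wings were scored blind for abnormal venation. The assay was repeated twice.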
# [3] = system: dRet^M955T-expressing wing cells; assay: in vivo cell migration assay in developing wing discs; design: species or system Drosophila; conditions: for EMT and migration/invasion of dRet^M955T-expressing wing cells: ptc>dRet^M955T wing discs; for effect of reduced Lk6 on suppression of ptc>dRet^M955T cell migration: ptc>dRet^M955T,Lk6^−/+ wing discs, 1 400 µM, 4 200 µM, 9 100 µM, 10 100 µM
# Outline: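 Third-instar larvae were dissected to collect developing wing discs. Discs were fixed in 4% paraformaldehyde in PBS and whole-mounted. GFP-labelled dRetM955T-expressing cells were examined by confocal microscopy. Phospho-Src was immunostained with rabbit anti-Src(pY418).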
# [4] = system: ptc>dRet^M955T flies with or without kinase heterozygous mutations; format: in vivo, Drosophila; conditions: 23°C
# [5] = system: non-oncogenic w^− flies; assay: whole body toxicity in control, non-transformed flies; format: in vivo, Drosophila; conditions: fed to control
# [6] = molecular target: BRAF (Homo sapiens, UniProt P15056); assay: Kd measurement; format: binding; conditions: cell-free in vitro
# Chain of BRAF (P15056 whole entry): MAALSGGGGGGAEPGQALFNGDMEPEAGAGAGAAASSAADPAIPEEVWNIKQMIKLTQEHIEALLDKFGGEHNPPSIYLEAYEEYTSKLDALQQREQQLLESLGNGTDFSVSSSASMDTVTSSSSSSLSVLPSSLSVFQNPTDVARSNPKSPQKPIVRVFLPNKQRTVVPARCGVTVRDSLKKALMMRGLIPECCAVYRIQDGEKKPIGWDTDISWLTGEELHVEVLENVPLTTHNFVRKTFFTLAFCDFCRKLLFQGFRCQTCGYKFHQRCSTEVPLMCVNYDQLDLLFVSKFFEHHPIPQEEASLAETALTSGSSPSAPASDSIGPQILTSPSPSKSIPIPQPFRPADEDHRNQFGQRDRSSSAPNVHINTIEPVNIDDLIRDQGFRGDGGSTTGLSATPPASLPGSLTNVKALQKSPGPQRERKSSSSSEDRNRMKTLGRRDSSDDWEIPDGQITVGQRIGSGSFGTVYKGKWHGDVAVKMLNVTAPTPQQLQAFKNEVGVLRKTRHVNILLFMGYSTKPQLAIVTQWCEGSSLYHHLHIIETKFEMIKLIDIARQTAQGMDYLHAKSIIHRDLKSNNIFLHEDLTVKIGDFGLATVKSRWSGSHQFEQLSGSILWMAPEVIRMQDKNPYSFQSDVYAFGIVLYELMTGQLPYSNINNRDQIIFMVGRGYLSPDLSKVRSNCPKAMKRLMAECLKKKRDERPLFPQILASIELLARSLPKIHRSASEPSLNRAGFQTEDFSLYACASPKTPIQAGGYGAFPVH
# Outline: (§1)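 Competition binding assay: kinases expressed on phage and captured on beads through immobilised active-site-directed ligands. Test compound is premixed with kinase and scored for its ability to compete for the immobilised ligand. An 11-point series, 30,000 to 0.5 nM in 3-fold dilutions, is used for each compound–kinase pair. Kd is fitted by the Hill equation with slope fixed at -1 and averaged over two replicates.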
# [7] = molecular target: MKNK1 (Homo sapiens, UniProt Q9BUB5); assay: Kd measurement; format: binding
# Chain of MKNK1 (Q9BUB5 whole entry): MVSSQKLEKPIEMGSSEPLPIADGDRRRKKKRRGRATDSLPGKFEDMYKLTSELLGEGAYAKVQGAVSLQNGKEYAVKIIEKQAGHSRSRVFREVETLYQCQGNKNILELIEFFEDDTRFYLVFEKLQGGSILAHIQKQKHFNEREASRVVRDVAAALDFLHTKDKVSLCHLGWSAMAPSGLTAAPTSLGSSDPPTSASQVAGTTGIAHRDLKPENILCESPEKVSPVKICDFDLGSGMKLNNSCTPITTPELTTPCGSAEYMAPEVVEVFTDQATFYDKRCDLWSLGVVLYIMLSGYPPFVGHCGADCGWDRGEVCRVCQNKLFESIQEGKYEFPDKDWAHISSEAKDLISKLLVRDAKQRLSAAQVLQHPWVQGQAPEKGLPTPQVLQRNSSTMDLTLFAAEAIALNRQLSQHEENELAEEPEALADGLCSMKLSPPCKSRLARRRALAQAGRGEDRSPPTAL
# Outline: as §1
# [8] = system: TT human MTC cells; assay: soft agar colony formation assay; format: cell-based; conditions: three weeks, compared with sorafenib and 4
# Outline: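 TT cells were cultured in 0.3% agar with or without test compound for three weeks. Colony formation efficiency = number of growing colonies ÷ cells seeded. The assay was repeated twice.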
# [9] = system: TT cells; assay: TT cell xenograft assay in nude mice; format: in vivo, mouse
# Outline: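 Forty female nude mice (6 weeks) received subcutaneous TT cells. At ~120 mm3 tumour volume they were randomised into four arms. Each arm was dosed orally five days per week with vehicle or 10 mg/kg/day compound. Vehicle: Cremophor EL/ethanol (1:1) diluted 4-fold with water.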
# [10] = molecular target: RET (Homo sapiens, UniProt P07949); assay: Kd measurement; format: binding
# Chain of RET (P07949 29-1114): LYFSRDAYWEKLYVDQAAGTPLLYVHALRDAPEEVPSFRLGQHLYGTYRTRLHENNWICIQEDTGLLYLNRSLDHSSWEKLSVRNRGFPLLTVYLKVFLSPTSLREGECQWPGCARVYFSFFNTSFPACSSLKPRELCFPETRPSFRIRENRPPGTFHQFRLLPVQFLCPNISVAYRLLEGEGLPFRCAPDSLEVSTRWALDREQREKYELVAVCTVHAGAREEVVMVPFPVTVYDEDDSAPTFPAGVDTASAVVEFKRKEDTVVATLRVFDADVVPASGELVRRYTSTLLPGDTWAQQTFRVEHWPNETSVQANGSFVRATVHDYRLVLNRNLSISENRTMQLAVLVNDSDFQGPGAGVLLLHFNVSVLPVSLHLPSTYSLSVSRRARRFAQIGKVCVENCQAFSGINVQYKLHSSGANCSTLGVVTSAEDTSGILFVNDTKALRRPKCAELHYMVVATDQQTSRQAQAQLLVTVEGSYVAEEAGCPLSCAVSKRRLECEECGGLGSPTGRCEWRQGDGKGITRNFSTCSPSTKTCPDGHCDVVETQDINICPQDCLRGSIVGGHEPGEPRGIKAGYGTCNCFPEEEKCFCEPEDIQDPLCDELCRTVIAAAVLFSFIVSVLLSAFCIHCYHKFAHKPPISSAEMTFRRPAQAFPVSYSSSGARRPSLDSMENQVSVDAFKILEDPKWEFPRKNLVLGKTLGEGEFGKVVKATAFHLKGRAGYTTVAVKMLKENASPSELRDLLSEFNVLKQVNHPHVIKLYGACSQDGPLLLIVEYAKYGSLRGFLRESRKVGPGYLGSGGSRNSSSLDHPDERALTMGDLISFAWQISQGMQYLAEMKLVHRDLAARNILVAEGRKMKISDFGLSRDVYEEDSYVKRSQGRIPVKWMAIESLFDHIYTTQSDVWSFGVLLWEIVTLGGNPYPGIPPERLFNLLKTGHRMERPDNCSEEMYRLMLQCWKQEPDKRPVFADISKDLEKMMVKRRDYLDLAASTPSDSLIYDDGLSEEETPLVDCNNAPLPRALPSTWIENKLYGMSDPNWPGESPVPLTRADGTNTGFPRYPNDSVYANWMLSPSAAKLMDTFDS
# Outline: as §1
# [11] = toleration assay; format: in vivo, mouse
# Outline: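 Five female athymic nude mice (6 weeks) received escalating oral doses from 0.1 mg/kg/day up to 160 mg/kg/day.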
# [12] = system: TT human MTC cells; assay: signaling pathway activity analysis; format: cell-based; conditions: 1 µM, 1 hour
# Outline: (§2)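 MZ-CRC-1 or TT medullary thyroid carcinoma cells were exposed for 1 hour to vehicle (0.1% DMSO) or 1 µM test compound. Cells were harvested and immunoblotted for pMEK, total MEK, pERK1/2, total ERK1/2 and pS6.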
# [13] = system: BRAF in HCT-116 and LOVO cells; assay: RAF transactivation assay in human cancer cell lines; format: cell-based; conditions: two cancer cell lines (HCT-116, LOVO), 1 hour
# Outline: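 HCT-116 cells are kept in DMEM and LOVO cells in DMEM/F12, each with 10% FBS, 2 mM glutamine and antibiotics. Cells are seeded, then treated with test compound for 1 hour after 24 hours. Lysates are BCA-normalised, run on 4–15% gradient SDS-PAGE and immunoblotted for pMEK, pERK1/2 and total MEK.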
# [14] = system: MZ-CRC-1 human MTC cells; assay: signaling pathway activity analysis; format: cell-based; conditions: MZ-CRC-1 cells, 1 µM, 1 hour
# Outline: as §2
# [15] = pharmacokinetics assay in mice; format: in vivo, mouse
# Outline: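 Male ICR mice (6 weeks) received a single oral dose of 20 mg/kg. Plasma drug concentrations were measured at 0.25, 0.5, 1, 2, 4, 8, 10 and 24 h after dosing.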
# [16] = higher doses that rescued ptc>dRet^M955T viability
# [17] = low dose, 10 µM final food concentration, 765>dRet^M955T larvae
compound,measurement,setting,value
"CNC(=O)c1cc(Oc2ccc(NC(=O)Nc3cccc(C(F)(F)F)c3)cc2)ccn1 [LS1-11-2, N-methyl-4-(4-(3-(3-(trifluoromethyl)phenyl)ureido)phenoxy)picolinamide]","rescue of ptc>dRet^M955T viability, in words",[1],reduced survival
"CNC(=O)c1cc(Oc2ccc(NC(=O)Nc3cc(C(F)(F)F)ccc3F)cc2)ccn1 [compound 4, 4-(4-(3-(2-fluoro-5-(trifluoromethyl)phenyl)ureido)phenoxy)-N-methylpicolinamide]",ectopic wing venation,[2]; [16],did not promote ectopic wing venation
same,ectopic wing venation,[2]; [17],stimulated significant excess wing vein material
same,"rescue of ptc>dRet^M955T viability, in words",[1]; listed as LS1-15,more effective than sorafenib
same,EMT and migration/invasion of dRet^M955T-expressing wing cells,[3],as effective as sorafenib in suppressing EMT and invasion
same,effect of reduced Lk6 on suppression of ptc>dRet^M955T cell migration,[3],reversed suppression
same,viability of ptc>dRet^M955T flies,[4]; kinase-proficient control flies,~ 50% and 50%
same,"survival to adulthood of ptc>dRet^M955T,Lk6^−/+ flies",[4]; one functional allele of Lk6 removed,0%
same,"viability of ptc>dRet^M955T,phl^−/+ flies",[4]; phl (RAF ortholog) heterozygous,96%
"CNC(=O)c1cc(Oc2ccc(NC(=O)Nc3cc(C(F)(F)F)ccc3F)c(F)c2)ccn1 [compound 5, 4-(3-fluoro-4-(3-(2-fluoro-5-(trifluoromethyl)phenyl)ureido)phenoxy)-N-methylpicolinamide]","rescue of ptc>dRet^M955T viability, in words",[1],more effective than sorafenib
same,EMT and migration/invasion of dRet^M955T-expressing wing cells,[3],as effective as sorafenib in suppressing EMT and invasion
"CNC(=O)c1cc(Oc2ccc(NC(=O)c3ccc(Cl)c(C(F)(F)F)c3)cc2)ccn1 [compound 6, 4-(4-(4-chloro-3-(trifluoromethyl)benzamido)phenoxy)-N-methylpicolinamide]",whole body toxicity,[5],toxic
same,EMT and migration/invasion of dRet^M955T-expressing wing cells,[3],enhanced cell migration
"CNC(=O)c1cc(Oc2ccc(NC(=O)Nc3cc(C(F)F)ccc3F)cc2)ccn1 [compound 7, 4-(4-(3-(5-(difluoromethyl)-2-fluorophenyl)ureido)phenoxy)-N-methylpicolinamide]","rescue of ptc>dRet^M955T viability, in words",[1],reduced rescue
same,"rescue of ptc>dRet^M955T viability, in words",[1]; listed as APS4-54,poor whole animal activity
"CNC(=O)c1cc(Oc2ccc(NC(=O)Nc3cc(C)ccc3F)cc2)ccn1 [compound 8, 4-(4-(3-(2-fluoro-5-methylphenyl)ureido)phenoxy)-N-methylpicolinamide]","rescue of ptc>dRet^M955T viability, in words",[1],reduced rescue
same,"rescue of ptc>dRet^M955T viability, in words",[1]; listed as APS4-35-1,poor whole animal activity
"CNC(=O)c1cc(Oc2ccc(NC(=O)Nc3cc(C(F)(F)C(F)(F)F)ccc3F)cc2)ccn1 [compound 9, 4-(4-(3-(2-fluoro-5-(perfluoroethyl)phenyl)ureido)phenoxy)-N-methylpicolinamide]",ectopic wing venation,[2]; at any dose,failed to promote ectopic wing venation
same,"rescue of ptc>dRet^M955T viability, in words",[1],strongly improved
same,BRAF binding compared to sorafenib and 4,[6],reduced BRAF binding
same,effect of reduced Lk6 on suppression of ptc>dRet^M955T cell migration,[3],not affected
same,in vitro MKNK1 binding relative to sorafenib,[7],significantly reduced
same,colony formation of TT cells in soft agar,[8],strongly suppressed
"CNC(=O)c1cc(Oc2ccc(NC(=O)Nc3cc(C(F)(C(F)(F)F)C(F)(F)F)ccc3F)cc2)ccn1 [compound 10, 4-(4-(3-(2-fluoro-5-(perfluoropropan-2-yl)phenyl)ureido)phenoxy)-N-methylpicolinamide]","partial or complete responses, share of dosed mice","[9]; 10 mg/kg/day p.o. five days per week, day 30, female nude mice",75%
same,growth of established TT tumors,"[9]; 10 mg/kg/day p.o. five days per week, subcutaneous xenograft, nude mice",far more potently than sorafenib or cabozantinib
same,body weight of dosed mice,"[9]; 10 mg/kg/day p.o., after 30 days",no effect; also recorded: did not affect body weight
same,RET binding relative to sorafenib,[10],weaker RET binding
same,"signs of clinical distress (weight loss, discharges, morbidity)","[11]; female athymic nude mice, oral dose escalated from 0.1 up to 160 mg/kg/day",no such signs were observed
same,toxic effects after oral dosing,[11]; single oral dose of 160 mg/kg,did not cause detectable toxic effects
same,ectopic wing venation,[2]; at any dose,failed to promote ectopic wing venation
same,"rescue of ptc>dRet^M955T viability, in words",[1],strongly improved
same,rescue of ptc>dRet^M955T flies to adulthood (% viability),[1],84%
same,RAS pathway signaling,[12],strongly inhibited
same,drug concentration required to transactivate BRAF relative to sorafenib,[13],~ 30 fold
same,RAS pathway signaling,[14],strongly inhibited
same,BRAF binding compared to sorafenib and 4,[6],reduced BRAF binding
same,effect of reduced Lk6 on suppression of ptc>dRet^M955T cell migration,[3],not affected
same,treatment-related clinical signs following dosing,"[15]; 20 mg/kg orally, male ICR mice",No treatment-related clinical signs were observed
same,concentration in blood plasma,"[15]; 20 mg/kg p.o., male ICR mice",approximately 10 µM
same,half-life,"[15]; male, ICR, mouse, plasma, po, 20 mg/kg",5.6 h
same,in vitro MKNK1 binding relative to sorafenib,[7],only a small decrease
same,colony formation of TT cells in soft agar,[8],strongly suppressed
"CNC(=O)c1cc(Oc2ccc(NC(=O)Nc3ccc(Cl)c(C(F)(F)F)c3)c(F)c2)ccn1 [regorafenib, 4-(4-(3-(4-chloro-3-(trifluoromethyl)phenyl)ureido)-3-fluorophenoxy)-N-methylpicolinamide, reference compound]","rescue of ptc>dRet^M955T viability, in words",[1],only moderate
"CC(=O)Nc1cccc(-n2c(=O)n(C3CC3)c(=O)c3c(Nc4ccc(I)cc4F)n(C)c(=O)c(C)c32)c1 [trametinib, reference compound]",ectopic wing venation,"[2]; 1 µM, 765>dRet^M955T adults",strongly suppressed ectopic venation
same,"wing defects (enhanced wing venation, poor wing structure)","[2]; 765>dRet^M955T,Lk6^−/+ flies",suppressed
same,"rescue of ptc>dRet^M955T viability, in words",[1],only moderate
"N-methyl-4-(4-(3-(3-(trifluoromethyl)phenyl)ureido)phenoxy)picolinamide [sorafenib, reference compound]",ectopic wing venation,[2]; [16],did not promote ectopic wing venation
same,ectopic wing venation,[2]; [17],stimulated significant excess wing vein material
same,"rescue of ptc>dRet^M955T viability, in words",[1],only moderate
same,rescue of ptc>dRet^M955T flies to adulthood (% viability),[1],~ 5% and 5%
same,EMT and migration/invasion of dRet^M955T-expressing wing cells,[3],suppressed both EMT and migration
same,effect of reduced Lk6 on suppression of ptc>dRet^M955T cell migration,[3],reversed suppression
